Measured values: ChEMBL document CHEMBL1144441, “Identification of a novel cardenolide (2''-oxovoruscharin) from Calotropis procera and the hemisynthesis of novel derivatives displaying potent in vitro antitumor activities and high in vivo tolerance: structure-activity relationship analyses” (J Med Chem, 2005)

Tests used:
PC-3 = experiment: In vitro cytotoxic activity against human PC-3 cancer cell lines after 3 days of culture; type: functional
Method in brief: (§1)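 MTT overall-growth panel across 57 human cancer lines. Cells were plated for 24 h at 10 000–40 000 cells/mL, depending on cell type. Drugs were given at nine concentrations, 10^-9 to 10^-5 M in semilog steps, for 3 days. Absorbance was read at 570 nm with a 630 nm reference, in sextuplicate. Surviving cells are expressed as % of untreated control (100%).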

[1] = In vitro cytotoxic activity against human C32 cancer cell lines after 3 days of culture; type: functional; method in brief: as §1
Hs-578T = experiment: In vitro cytotoxic activity against human Hs 578.T cancer cell lines after 3 days of culture; type: functional; method in brief: as §1
[2] = In vitro cytotoxic activity against human SCC-9 cancer cell lines after 3 days of culture; type: functional; method in brief: as §1
Mus musculus = experiment: Maximum tolerated dose after intraperitoneal administration in mouse (period of 28 days); type: functional
Method in brief: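 Healthy, non-tumour-bearing B6D2F1 mice given one acute intraperitoneal dose, three mice per dose group, doses 5, 10, 20, 40, 80, 120 and 160 mg/kg. Survival and body weight followed for 28 days after injection. MTD is the highest single dose causing no deaths over the period.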

[3] = In vitro cytotoxic activity against human SW1088 cancer cell lines after 3 days of culture; type: functional
Method in brief: (§2)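 Human cancer cell lines, seeded 10 000–40 000 cells/mL and plated for 24 h, then exposed 72 h to nine drug concentrations from 10^-9 to 10^-5 M in semilog steps. Overall growth read by MTT reduction to formazan, absorbance at 570 nm (reference 630 nm). Sextuplicate wells; IC50 is the concentration reducing overall growth by 50% versus untreated control.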

[4] = In vitro cytotoxic activity against human G361 cancer cell lines after 3 days of culture; type: functional; method in brief: as §1
U-87 MG = experiment: In vitro cytotoxic activity against human U87MG cancer cell lines after 3 days of culture; type: functional, U-87MG ATCC; method in brief: as §2
U373 MG [5] = experiment: Concentration required for 50% growth inhibition of human U373 cancer cell lines after 3 days of culture; type: functional, cell-based, U-373MG ATCC; conditions: 72 h
Method in brief: (§3)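 MTT overall-growth assay on the five lines. Cells were plated for 24 h at 10 000–40 000 cells/mL, depending on cell type. Nine concentrations from 10^-9 to 10^-5 M in semilog steps were applied for 72 h. Formazan was read at 570 nm against a 630 nm reference, in sextuplicate. IC50 = concentration reducing overall growth by 50% versus untreated control.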

ZR-75-1 = experiment: In vitro cytotoxic activity against human ZR-75-1 cancer cell lines after 3 days of culture; type: functional; method in brief: as §2
786-0 = experiment: In vitro cytotoxic activity against human 786-O cancer cell lines after 3 days of culture; type: functional; method in brief: as §1
SK-MEL-28 = experiment: In vitro cytotoxic activity against human SKMEL-28 cancer cell lines after 3 days of culture; type: functional; method in brief: as §2
BXPC-3 = experiment: In vitro cytotoxic activity against human BxPC-3 cancer cell lines after 3 days of culture; type: functional; method in brief: as §1
[6] = In vitro cytotoxic activity against human MCF7HTB-22 cancer cell lines after 3 days of culture; type: functional; method in brief: as §1
[7] = In vitro cytotoxic activity against human […] cancer cell lines after 3 days of culture; type: functional; method in brief: as §1
BT-20 = experiment: In vitro cytotoxic activity against human BT-20 cancer cell lines after 3 days of culture; type: functional; method in brief: as §1
A204 = experiment: In vitro cytotoxic activity against human A204 cancer cell lines after 3 days of culture; type: functional; method in brief: as §1
HT-1080 = experiment: In vitro cytotoxic activity against human HT1080 cancer cell lines after 3 days of culture; type: functional; method in brief: as §1
HCT-15 [8] = experiment: In vitro cytotoxic activity against human HCT-15 cancer cell lines after 3 days of culture; type: functional; method in brief: as §1
[9] = In vitro cytotoxic activity against human Hs 683 cancer cell lines after 3 days of culture; type: functional; method in brief: as §1
U373 MG [10] = experiment: In vitro cytotoxic activity against human U-373MG cancer cell lines after 3 days of culture; type: functional, U-373MG ATCC; method in brief: as §2
Malme-3M = experiment: In vitro cytotoxic activity against human MALME-3M cancer cell lines after 3 days of culture; type: functional; method in brief: as §1
LoVo [11] = experiment: Concentration required for 50% growth inhibition of human LoVo cancer cell lines after 3 days of culture; type: functional, cell-based; conditions: 72 h; method in brief: as §3
ACHN = experiment: In vitro cytotoxic activity against human ACHN cancer cell lines after 3 days of culture; type: functional; method in brief: as §1
MDA-MB-231 = experiment: In vitro cytotoxic activity against human MDA-MB-231 cancer cell lines after 3 days of culture; type: functional; method in brief: as §1
[12] = In vitro cytotoxic activity against human Su.86.86 cancer cell lines after 3 days of culture; type: functional; method in brief: as §2
FaDu = experiment: In vitro cytotoxic activity against human FaDu cancer cell lines after 3 days of culture; type: functional; method in brief: as §1
HT1197 = experiment: In vitro cytotoxic activity against human HT1197 cancer cell lines after 3 days of culture; type: functional; method in brief: as §1
HT-29 = experiment: In vitro cytotoxic activity against human HT-29 cancer cell lines after 3 days of culture; type: functional; method in brief: as §1
DU-145 = experiment: In vitro cytotoxic activity against human DU145 cancer cell lines after 3 days of culture; type: functional; method in brief: as §1
A-427 = experiment: In vitro cytotoxic activity against human A427 cancer cell lines after 3 days of culture; type: functional; method in brief: as §1
[13] = Concentration required for 50% growth inhibition of human Hs 683 cancer cell lines after 3 days of culture; type: functional, cell-based; conditions: 72 h; method in brief: as §3
T-24 = experiment: In vitro cytotoxic activity against human T24 cancer cell lines after 3 days of culture; type: functional; method in brief: as §2
[14] = In vitro cytotoxic activity against human HT144 cancer cell lines after 3 days of culture; type: functional; method in brief: as §1
[15] = In vitro cytotoxic activity against human SW1783 cancer cell lines after 3 days of culture; type: functional; method in brief: as §2
LoVo [16] = experiment: In vitro cytotoxic activity against human LoVo cancer cell lines after 3 days of culture; type: functional; method in brief: as §1
PANC-1 = experiment: In vitro cytotoxic activity against human Panc-1 cancer cell lines after 3 days of culture; type: functional; method in brief: as §1
A549 [17] = experiment: Concentration required for 50% growth inhibition of human A549 cancer cell lines after 3 days of culture; type: functional, cell-based; conditions: A549, 72 h; method in brief: as §3
H4 = experiment: In vitro cytotoxic activity against human H4 cancer cell lines after 3 days of culture; type: functional; method in brief: as §1
CFPAC-1 = experiment: In vitro cytotoxic activity against human CFPAC-1 cancer cell lines after 3 days of culture; type: functional; method in brief: as §1
[18] = In vitro cytotoxic activity against human 769-P cancer cell lines after 3 days of culture; type: functional; method in brief: as §1
T98G = experiment: In vitro cytotoxic activity against human T98G cancer cell lines after 3 days of culture; type: functional; method in brief: as §2
HCT-15 [19] = experiment: Concentration required for 50% growth inhibition of human HCT-15 cancer cell lines after 3 days of culture; type: functional, cell-based; conditions: HCT-15, 72 h; method in brief: as §3
[20] = In vitro cytotoxic activity against human SK-UT-1B cancer cell lines after 3 days of culture; type: functional; method in brief: as §2
[21] = In vitro cytotoxic activity against human Capan-2 cancer cell lines after 3 days of culture; type: functional; method in brief: as §1
[22] = molecular target: Sodium/potassium-transporting ATPase subunit alpha-1 (Sus scrofa, UniProt P05024); experiment: In vitro inhibitory activity against porcine Na+/K+-ATPase
Method in brief: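 Porcine cerebral cortex Na+/K+-ATPase (3 × 10-3 units), preincubated 30 min at 37 °C in 30 mM Tris-HCl pH 7.4, 5 mM MgCl2 with inhibitor (1 to 50 000 nM). ADP formation coupled via pyruvate kinase/lactate dehydrogenase, excess phosphoenolpyruvate, to NADH oxidation.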

[23] = In vitro cytotoxic activity against human Detroit 562 cancer cell lines after 3 days of culture; type: functional; method in brief: as §1
[24] = In vitro cytotoxic activity against human Hs 174.T cancer cell lines after 3 days of culture; type: functional; method in brief: as §1
DLD-1 = experiment: In vitro cytotoxic activity against human DLD-1 cancer cell lines after 3 days of culture; type: functional; method in brief: as §1
MES-SA = experiment: In vitro cytotoxic activity against human MES-SA cancer cell lines after 3 days of culture; type: functional; method in brief: as §1
WiDr = experiment: In vitro cytotoxic activity against human WiDr cancer cell lines after 3 days of culture; type: functional; method in brief: as §2
[25] = In vitro cytotoxic activity against human Hs 766.T cancer cell lines after 3 days of culture; type: functional; method in brief: as §1
LNCaP = experiment: In vitro cytotoxic activity against human LNCaP cancer cell lines after 3 days of culture; type: functional; method in brief: as §1
[26] = In vitro cytotoxic activity against human Hs 729 cancer cell lines after 3 days of culture; type: functional; method in brief: as §1
MIA PaCa-2 = experiment: In vitro cytotoxic activity against human MiaPaca-2 cancer cell lines after 3 days of culture; type: functional; method in brief: as §1
[27] = In vitro cytotoxic activity against human SW948 cancer cell lines after 3 days of culture; type: functional; method in brief: as §2
CAKI-2 = experiment: In vitro cytotoxic activity against human CAKI-2 cancer cell lines after 3 days of culture; type: functional; method in brief: as §1
A498 = experiment: In vitro cytotoxic activity against human A-498 cancer cell lines after 3 days of culture; type: functional; method in brief: as §1
[28] = In vitro cytotoxic activity against human AL-12T cancer cell lines after 3 days of culture; type: functional; method in brief: as §1
[29] = In vitro cytotoxic activity against human SK-LMS-1 cancer cell lines after 3 days of culture; type: functional; method in brief: as §1
T47D = experiment: In vitro cytotoxic activity against human T-47D cancer cell lines after 3 days of culture; type: functional; method in brief: as §2
A549 [30] = experiment: In vitro cytotoxic activity against human A549 cancer cell lines after 3 days of culture; type: functional; method in brief: as §1

Work on `C[C@@H]1C[C@@]2(NC(=O)CS2)C2(O)O[C@@H]3C[C@@]4(CO)[C@@H](CC[C@@H]5[C@@H]4CC[C@]4(C)[C@@H](C6=CC(=O)OC6)CC[C@]54CO)C[C@H]3O[C@@H]2O1` (some centres not stated) yielded a Log IC50 (PC-3) of -8.1, a Log IC50 [1] of -7.7 and a Log IC50 (Hs-578T) of -8.7. For the same compound, the Log IC50 [2] was -7.4, the MTD (Mus musculus) was 80 mg/kg and the Log IC50 [3] was -7. The Log IC50 [4] was -8.1, the Log IC50 (U-87 MG) was -8.6 and the IC50 (U373 MG [5]) was 9 nM. It also gave a Log IC50 (ZR-75-1) of -7.4, a Log IC50 (786-0) of -8.5 and a Log IC50 (SK-MEL-28) of -7.4. It also gave a Log IC50 (BXPC-3) of -7.7, a Log IC50 [6] of -8.4 and a Log IC50 [7] of -8.7. For the same compound, the Log IC50 (BT-20) was -8.3, the Log IC50 (A204) was -8.2 and the Log IC50 (HT-1080) was -7.4. It also gave a Log IC50 (HCT-15 [8]) of -7.6, a Log IC50 [9] of -8.6 and a Log IC50 (U373 MG [10]) of -8.1. The Log IC50 (Malme-3M) was -6.4, the IC50 (LoVo [11]) was 10 nM and the Log IC50 (ACHN) was -8.2. The Log IC50 (MDA-MB-231) was -8, the Log IC50 [12] was -8.6 and the Log IC50 (FaDu) was -8.1. It also gave a Log IC50 (HT1197) of -7.1, a Log IC50 (HT-29) of -7.8 and a Log IC50 (DU-145) of -8.7. For the same compound, the Log IC50 (A-427) was -7.6, the IC50 [13] was 3 nM and the Log IC50 (T-24) was -8.6. For the same compound, the Log IC50 [14] was -7.6, the Log IC50 [15] was -7.7 and the Log IC50 (LoVo [16]) was -8. For the same compound, the Log IC50 (PANC-1) was -8.3, the IC50 (A549 [17]) was 8 nM and the Log IC50 (H4) was -7.5. It also gave a Log IC50 (CFPAC-1) of -7.2, a Log IC50 [18] of -8.3 and a Log IC50 (T98G) of -8.2. The IC50 (HCT-15 [19]) was 24 nM, the Log IC50 [20] was -7.5 and the Log IC50 [21] was -9. The IC50 [22] was 75 nM, the Log IC50 [23] was -8.3 and the Log IC50 [24] was -7.4. For the same compound, the Log IC50 (DLD-1) was -7.4, the Log IC50 (MES-SA) was -7.8 and the Log IC50 (WiDr) was -7.8. The Log IC50 [25] was -7.4, the Log IC50 (LNCaP) was -8.3 and the Log IC50 [26] was -7.5. For the same compound, the Log IC50 (MIA PaCa-2) was -7.5, the Log IC50 [27] was -7.4 and the Log IC50 (CAKI-2) was -8.3. The Log IC50 (A498) was -8.2, the Log IC50 [28] was -8.1 and the Log IC50 [29] was -8. It also gave a Log IC50 (T47D) of -8.4 and a Log IC50 (A549 [30]) of -8.1.
